Measurements as given in ChEMBL document CHEMBL1177835, “A note to the biological activity of benzoxazine derivatives containing the thioxo group” (Eur J Med Chem, 2010).
In brackets after ≈: the same amount, converted by molar mass.

Key:
[1] = test system: Mycobacterium kansasii; test: Antimycobacterial activity against Mycobacterium kansasii CNCTC My 235/80 after 14 days by microdilution method; type: functional; conditions: CNCTC My 235/80, 336 h
How it was run: (§1)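 Dilution micromethod for MIC; compounds added to medium as DMSO solutions. Each strain also inoculated onto Löwenstein–Jensen medium to control inoculum sterility and growth. Strain 6509/96 is a clinical isolate; CNCTC strains from the Czech national type culture collection.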

[2] = test system: Mycobacterium kansasii; test: Antimycobacterial activity against Mycobacterium kansasii 6509/96 after 14 days by microdilution method; type: functional; conditions: for MIC: 6509/96, 336 h; how it was run: as §1
[3] = test system: Mycobacterium kansasii; test: Antimycobacterial activity against Mycobacterium kansasii 6509/96 after 21 days by microdilution method; type: functional; conditions: 6509/96, 504 h; how it was run: as §1
[4] = test system: Mycobacterium tuberculosis; test: Antimycobacterial activity against Mycobacterium tuberculosis CNCTC My 331/88 after 14 days by microdilution method; type: functional; conditions: CNCTC My 331/88, 336 h
How it was run: (§2)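 MIC determined by a dilution micromethod. Strains came from the Czech National Collection of Type Cultures, Prague. Compounds were added to the medium as DMSO solutions. Each inoculum was also plated in parallel on Löwenstein–Jensen medium to check its sterility and growth. The M. avium strain is identical with ATCC 25291 and resistant to INH.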

[5] = test system: Mycobacterium kansasii; test: Antimycobacterial activity against Mycobacterium kansasii CNCTC My 235/80 after 21 days by microdilution method; type: functional; conditions: CNCTC My 235/80, 504 h; how it was run: as §1
[6] = test system: Mycobacterium avium; test: Antimycobacterial activity against Mycobacterium avium CNCTC My 330/88 after 21 days by microdilution method; type: functional; conditions: CNCTC My 330/88, 504 h; how it was run: as §2
[7] = test system: Mycobacterium tuberculosis; test: Antimycobacterial activity against Mycobacterium tuberculosis CNCTC My 331/88 after 21 days by microdilution method; type: functional; conditions: CNCTC My 331/88, 504 h; how it was run: as §2
[8] = test system: Mycobacterium avium; test: Antimycobacterial activity against Mycobacterium avium CNCTC My 330/88 after 14 days by microdilution method; type: functional; conditions: CNCTC My 330/88, 336 h; how it was run: as §2
[9] = test system: K562; test: Antiproliferative activity against human K562 cells after 72 hrs by celltiter-blue assay; type: functional, cell-based
How it was run: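 K-562 grown in RPMI 1640 with ultraglutamine, gentamicin, 10% heat-inactivated FBS at 37 °C; about 10,000 cells/well. Compounds dissolved in DMSO and diluted in DMEM, incubated 72 h at 37 °C, 5% CO2. Viability read by CellTiter-Blue resazurin reduction. GI50 taken where the dose-response curve crosses 50% of untreated control.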

[10] = test system: HUVEC; test: Antiproliferative activity against HUVEC after 72 hrs by using methylene blue staining; type: cell-based; conditions: human
How it was run: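 HUVEC in culture medium with ultraglutamine, gentamicin, 10% heat-inactivated FBS, 37 °C. Harvested in log phase by trypsinization; about 10,000 cells/well. Compounds in DMSO, diluted in DMEM, incubated 72 h at 37 °C, 5% CO2. Cells then glutaraldehyde-fixed, stained with 0.05% methylene blue for 15 min, eluted with 0.33 N HCl, OD 660 nm. GI50 taken at 50% intersection versus untreated control.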

[11] = test system: HeLa; test: Cytotoxicity against human HeLa cells after 72 hrs by using methylene blue staining; type: functional, cell-based
How it was run: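 HeLa cells in RPMI 1640 with supplements, preincubated 48 h without compound. Compound dilutions were then applied to subconfluent monolayers for 72 h at 37 °C, 5% CO2. Cells were glutaraldehyde-fixed, stained with 0.05% methylene blue, eluted with 0.33 N HCl and read at OD 660 nm. CC50 taken at 50% intersection versus negative control.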

Row | SMILES | MIC [1] | MIC [2] | MIC [3] | MIC [4] | MIC [5] | MIC [6] | MIC [7] | MIC [8] | Activity [9] | Activity [10] | Activity [11] | Activity [2]
1 | S=c1oc2ccc(Br)cc2c(=S)n1Cc1ccc(Cl)c(Cl)c1 | 16 µM (≈ 6.93 µg/mL) | 16 µM (≈ 6.93 µg/mL) | 32 µM (≈ 13.9 µg/mL) | 4 µM (≈ 1.73 µg/mL) | 32 µM (≈ 13.9 µg/mL) | 16 µM (≈ 6.93 µg/mL) | 8 µM (≈ 3.47 µg/mL) | 16 µM (≈ 6.93 µg/mL) | – | – | – | –
2 | O=c1oc2ccccc2c(=S)n1Cc1ccc(Cl)c(Cl)c1 | 2 µM (≈ 0.676 µg/mL) | 2 µM (≈ 0.676 µg/mL) | 4 µM (≈ 1.35 µg/mL) | 1 µM (≈ 0.338 µg/mL) | 4 µM (≈ 1.35 µg/mL) | 1 µM (≈ 0.338 µg/mL) | 1 µM (≈ 0.338 µg/mL) | 1 µM (≈ 0.338 µg/mL) | Toxic | Toxic | Toxic | –
3 | O=c1oc2ccc(Cl)cc2c(=O)n1Cc1ccc(F)cc1 | 62.5 µM (≈ 19.1 µg/mL) | – | 125 µM (≈ 38.2 µg/mL) | 32 µM (≈ 9.78 µg/mL) | 62.5 µM (≈ 19.1 µg/mL) | 32 µM (≈ 9.78 µg/mL) | 32 µM (≈ 9.78 µg/mL) | 32 µM (≈ 9.78 µg/mL) | Toxic | Toxic | Toxic | Toxic
4 | O=c1oc2ccc(Cl)cc2c(=S)n1Cc1ccccc1 | 8 µM (≈ 2.43 µg/mL) | 4 µM (≈ 1.22 µg/mL) | 4 µM (≈ 1.22 µg/mL) | 1 µM (≈ 0.304 µg/mL) | 8 µM (≈ 2.43 µg/mL) | 8 µM (≈ 2.43 µg/mL) | 2 µM (≈ 0.608 µg/mL) | 4 µM (≈ 1.22 µg/mL) | Toxic | Toxic | Toxic | –
5 | O=c1oc2ccccc2c(=S)n1Cc1ccccc1 | 4 µM (≈ 1.08 µg/mL) | 4 µM (≈ 1.08 µg/mL) | 8 µM (≈ 2.15 µg/mL) | 1 µM (≈ 0.269 µg/mL) | 8 µM (≈ 2.15 µg/mL) | 8 µM (≈ 2.15 µg/mL) | 2 µM (≈ 0.539 µg/mL) | 8 µM (≈ 2.15 µg/mL) | Toxic | Toxic | Toxic | –
6 | O=c1oc2c(Cl)cc(Cl)cc2c(=S)n1Cc1ccc(Cl)c(Cl)c1 | 16 µM (≈ 6.51 µg/mL) | 16 µM (≈ 6.51 µg/mL) | 16 µM (≈ 6.51 µg/mL) | 2 µM (≈ 0.814 µg/mL) | 16 µM (≈ 6.51 µg/mL) | 4 µM (≈ 1.63 µg/mL) | 2 µM (≈ 0.814 µg/mL) | 4 µM (≈ 1.63 µg/mL) | Toxic | Toxic | Toxic | –
7 | S=c1oc2ccc(Br)cc2c(=S)n1Cc1ccccc1 | 8 µM (≈ 2.91 µg/mL) | 4 µM (≈ 1.46 µg/mL) | 8 µM (≈ 2.91 µg/mL) | 1 µM (≈ 0.364 µg/mL) | 8 µM (≈ 2.91 µg/mL) | 8 µM (≈ 2.91 µg/mL) | 2 µM (≈ 0.729 µg/mL) | 8 µM (≈ 2.91 µg/mL) | – | – | – | –
8 | O=c1oc2ccc(Cl)cc2c(=S)n1Cc1ccc(F)cc1 | 4 µM (≈ 1.29 µg/mL) | 4 µM (≈ 1.29 µg/mL) | 4 µM (≈ 1.29 µg/mL) | 1 µM (≈ 0.322 µg/mL) | 8 µM (≈ 2.57 µg/mL) | 4 µM (≈ 1.29 µg/mL) | 1 µM (≈ 0.322 µg/mL) | 4 µM (≈ 1.29 µg/mL) | Toxic | Toxic | Toxic | –
9 | O=c1oc2ccc(Br)cc2c(=S)n1Cc1ccc(Cl)c(Cl)c1 | 16 µM (≈ 6.67 µg/mL) | 16 µM (≈ 6.67 µg/mL) | 16 µM (≈ 6.67 µg/mL) | 2 µM (≈ 0.834 µg/mL) | 16 µM (≈ 6.67 µg/mL) | 8 µM (≈ 3.34 µg/mL) | 4 µM (≈ 1.67 µg/mL) | 8 µM (≈ 3.34 µg/mL) | Toxic | Toxic | Toxic | –
10 | O=c1oc2c(Cl)cc(Cl)cc2c(=O)n1Cc1ccc(Cl)c(Cl)c1 | 125 µM (≈ 48.9 µg/mL) | 125 µM (≈ 48.9 µg/mL) | 125 µM (≈ 48.9 µg/mL) | 62.5 µM (≈ 24.4 µg/mL) | 125 µM (≈ 48.9 µg/mL) | 125 µM (≈ 48.9 µg/mL) | 125 µM (≈ 48.9 µg/mL) | 125 µM (≈ 48.9 µg/mL) | Toxic | Toxic | Toxic | –
11 | O=c1oc2ccc(Cl)cc2c(=O)n1Cc1ccc(Cl)c(Cl)c1 | 62.5 µM (≈ 22.3 µg/mL) | 62.5 µM (≈ 22.3 µg/mL) | 62.5 µM (≈ 22.3 µg/mL) | 16 µM (≈ 5.71 µg/mL) | 62.5 µM (≈ 22.3 µg/mL) | 32 µM (≈ 11.4 µg/mL) | 16 µM (≈ 5.71 µg/mL) | 16 µM (≈ 5.71 µg/mL) | Toxic | Toxic | Toxic | –
12 | S=c1oc2ccc(Cl)cc2c(=S)n1Cc1ccc(Cl)c(Cl)c1 | 32 µM (≈ 12.4 µg/mL) | 32 µM (≈ 12.4 µg/mL) | 32 µM (≈ 12.4 µg/mL) | 4 µM (≈ 1.55 µg/mL) | 32 µM (≈ 12.4 µg/mL) | 32 µM (≈ 12.4 µg/mL) | 8 µM (≈ 3.11 µg/mL) | 16 µM (≈ 6.22 µg/mL) | – | – | – | –
13 | S=c1oc2ccccc2c(=S)n1Cc1ccc(Cl)c(Cl)c1 | 4 µM (≈ 1.42 µg/mL) | 4 µM (≈ 1.42 µg/mL) | 4 µM (≈ 1.42 µg/mL) | 1 µM (≈ 0.354 µg/mL) | 4 µM (≈ 1.42 µg/mL) | 0.5 µM (≈ 0.177 µg/mL) | 2 µM (≈ 0.709 µg/mL) | 0.5 µM (≈ 0.177 µg/mL) | – | – | – | –
